These results are taken from PubChem BioAssay.

The nature of test [1]: inhibitors of TNFa-induced NFkB p65 translocation, primary screen, imaging, HUVEC, MLSMR starter and 10KST1 sets (AID 438;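 active means inhibition above 20% together with a positive visual image hit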;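 further: compound added about 3h40 before a 20 min TNFalpha stimulation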;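 on inhibition: signal is the nuclear over cytoplasmic p65 intensity ratio per well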). Conditions: HUVEC TNFa-induced p65 nuclear translocation; cell count: measured here: nuclei count (cytotoxicity indicator), at 2.08 µM; inhibition: at 2 µM, stronger effect = higher value, 0% TNFa-plus-vehicle, 100% no-TNFa wells.
Test [2] can be described thus: inhibitors of E-selectin induction by TNFa, primary screen, imaging, HUVEC, immunofluorescence, MLSMR starter and 10KST1 sets (AID 487;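 active means visually confirmed hit in the image check and inhibition above 20%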;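 on inhibition: signal is fraction of cell area covered by stained E-selectin grains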;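 on nuclei count: 100% = median nuclei count of all wells on the same plate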). Conditions: HUVEC TNFalpha-induced E-selectin immunofluorescence imaging, at 2 µM; inhibition: stronger effect = higher value; nuclei count: measured here: cell number, toxicity.
Test [3] is described as follows: DUSP6 inhibitors restoring Erk phosphorylation by chemical complementation, primary imaging in DUSP6-transfected HeLa (AID 609;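 active means compounds giving at least 50% inhibition in the cell-based MKP-3 phosphatase rescue imaging test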;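 on inhibition: phospho-Erk level distribution per well compared with pooled transfected vehicle control wells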). The settings on record: HeLa MKP-3 transfected, phospho-Erk imaging KS statistic, at 10 µM, cells stimulated with TPA for 15 min.
Test [4] deals with Dual specificity protein phosphatase 6 (Homo sapiens) (UniProt Q16828). Described as above. The settings on record: HeLa MKP-3 transfected, phospho-Erk imaging KS statistic; at 10 µM; stronger effect = higher value; cells stimulated with TPA for 15 min.
Test [5] has as its target Voltage-gated potassium channel subunit beta-2 (Rattus norvegicus) (UniProt P62483). In words: KvBeta enzyme negative modulators, primary screen, biochemical, NADPH fluorescence (AID 622;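 active means fluorescence slope higher than the sample average by over 3 SD, cut at about -0.22 in these data, passing the limit was not always enough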;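 further: slope of raw intensity against log time taken from 70 to 1610 s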). Conditions: recombinant KvBeta, 4-cyanobenzaldehyde reduction, at 10 µM, stronger effect = higher value.
Test [6] shares this target. Description: KvBeta positive modulators, primary screen, biochemical, NADPH fluorescence (AID 623;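 active means NADPH fluorescence slope more negative than the mean of all samples by about 3 SD, 99.7% confidence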;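 further: fluorescence intensity change per second fitted from 20 to 320 s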). The settings on record: Recombinant KvBeta, NADPH fluorescence decrease slope, 10 min; at 10 µM; stronger effect = lower value.
The target in test [7] is Muscarinic acetylcholine receptor M4 (Homo sapiens) (UniProt P08173). Description: compounds altering M4/GIRK thallium flux, either direction, primary screen, M4 allosteric agonist project, cell-based, HEK293 M4/GIRK, BTC-AM (AID 625).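 Further: thallium influx through GIRK channels coupled to M4 in HEK293 cells with BTC-AM dye.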 Conditions: at 10 µM, actives lie on both sides. Summed up: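 Material: M4/GIRK1/GIRK2 stable HEK293 cell line. Medium: pH 7.3 thallium assay buffer. Dosing: single compound concentration, 10 µM final. Schedule: 1 h dye loading, 2 min kinetic read. Measured by: kinetic fluorescence with BTC-AM dye. Read-out: post-addition slope, 15–24 s, of baseline-normalized fluorescence. Benchmarks: carbachol and DMSO controls.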

Test [8] is described as follows: inhibitors of larval lipid processing in zebrafish, primary screen, whole organism, PED6 fluorescence, gall bladder and intestine (AID 686;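 active means a full or partial loss of lipid-probe fluorescence in the fish gall bladder, intestine or both, judged by eye; inactive means no fluorescence loss, or compound toxic to the fish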;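 further: larvae 5 to 7 days old with five fish per well; signal comes from phospholipase A2 cleavage of quenched PED6 carried via bile; overnight exposure to compound and PED6 before scoring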). The settings on record: Zebrafish larvae PED6 lipid processing, fluorescence scoring; screened at 20 µM (by protocol). In a few lines:
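System: live zebrafish larvae aged 5-7 days, whole organism; measure: graded gall bladder and intestinal fluorescence inhibition per well; incubation: overnight exposure; reagent: ingested quenched lipid PED6 at 100 nM; signal: By-eye fluorescence microscopy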

Test [9] in a line: inhibitors of Chlamydomonas gravitaxis, primary screen, whole organism, Chlamydomonas reinhardtii, WT vs cilia-less mutant, absorbance, 96-well (AID 463189;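 active means inhibition at or above 50% relative to wild type and mutant plate controls; inactive means inhibition below 50%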;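 further: 0% = wild type cc124 cells in DMSO and 100% = ciliumless bld1 mutant cells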). The settings on record: OD600 absorbance, 2 days, at 10 µM, stronger effect = higher value.
[10] abbreviates: measured here: cell density z-score.
Setting [11] is: measured here: nuclear c-Myc green intensity z-score.
Setting [12] is: measured here: nuclear pErk red intensity z-score, stronger effect = higher value.

Active and inactive are the calls of the source.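 How the source made its calls, unless noted: active means fluorescence slope after compound addition differing from the mean of all tested samples at 99.7% confidence, mostly higher but some lower; inactive means the rest.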

Chain of Muscarinic acetylcholine receptor M4 (Homo sapiens) (P08173 whole entry, looked up): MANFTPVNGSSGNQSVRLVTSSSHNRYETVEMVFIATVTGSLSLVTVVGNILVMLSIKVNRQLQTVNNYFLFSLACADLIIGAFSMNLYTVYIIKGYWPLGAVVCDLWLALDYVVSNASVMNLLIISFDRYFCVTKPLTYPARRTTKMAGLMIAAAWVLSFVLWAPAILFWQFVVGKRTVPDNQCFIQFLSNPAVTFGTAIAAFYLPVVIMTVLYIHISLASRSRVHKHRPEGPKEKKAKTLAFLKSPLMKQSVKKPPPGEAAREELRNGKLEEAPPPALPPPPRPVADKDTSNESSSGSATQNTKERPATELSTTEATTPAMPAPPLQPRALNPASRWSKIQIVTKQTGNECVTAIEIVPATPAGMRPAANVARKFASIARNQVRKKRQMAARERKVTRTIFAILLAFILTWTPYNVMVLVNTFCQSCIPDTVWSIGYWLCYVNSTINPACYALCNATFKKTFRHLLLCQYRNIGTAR
Chain of Dual specificity protein phosphatase 6 (Homo sapiens) (Q16828 whole entry, looked up): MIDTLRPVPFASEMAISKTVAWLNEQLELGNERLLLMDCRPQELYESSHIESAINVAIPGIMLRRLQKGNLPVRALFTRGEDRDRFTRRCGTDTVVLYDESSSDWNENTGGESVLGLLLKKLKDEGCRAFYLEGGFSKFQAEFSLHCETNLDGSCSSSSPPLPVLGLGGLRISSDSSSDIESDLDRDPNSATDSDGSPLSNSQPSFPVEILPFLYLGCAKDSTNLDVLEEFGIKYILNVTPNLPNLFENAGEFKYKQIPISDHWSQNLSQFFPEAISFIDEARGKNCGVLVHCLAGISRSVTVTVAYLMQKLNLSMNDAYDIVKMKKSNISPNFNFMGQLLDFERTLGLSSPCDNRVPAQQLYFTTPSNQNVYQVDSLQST
Chain of Voltage-gated potassium channel subunit beta-2 (Rattus norvegicus) (P62483 whole entry, looked up): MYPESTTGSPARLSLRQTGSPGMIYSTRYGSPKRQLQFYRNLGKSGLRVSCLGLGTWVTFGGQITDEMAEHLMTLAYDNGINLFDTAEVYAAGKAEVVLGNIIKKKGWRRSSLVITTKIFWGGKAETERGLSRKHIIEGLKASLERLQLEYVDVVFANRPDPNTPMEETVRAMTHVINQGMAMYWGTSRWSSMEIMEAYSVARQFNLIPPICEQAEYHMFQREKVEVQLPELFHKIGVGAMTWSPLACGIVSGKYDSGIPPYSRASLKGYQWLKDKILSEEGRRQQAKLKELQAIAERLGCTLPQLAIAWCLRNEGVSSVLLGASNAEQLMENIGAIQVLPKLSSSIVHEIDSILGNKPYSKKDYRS

As to `N#Cc1nc(COc2ccccc2)oc1N1CCCC1`, the cell count in test [1] was determined as 463. Besides, the inhibition in test [1] is -4.6% (inactive); in [2], -281% (inactive); in test [4], 4.37% (inactive); in test [9], -0.28% (inactive). In test [2], this compound yielded a nuclei count of 164%. The z-score is -0.447 in test [3] (setting [10]), 1.68 in test [3] (setting [11]) and 0.969 in test [3] (setting [12]). Also, the fluorescence slope in test [5] was -0.42 (inactive); in test [7], 0.00421 (inactive). In [6], the NADPH fluorescence slope is -4.6e-05 (inactive). In addition, the outcome in test [8] was inactive.

As to `CCCCSc1nnc2n(CCc3ccccc3)c(=O)c3c4c(sc3n12)COC(C)(C)C4`, in test [1], the cell count was 533. Besides, the inhibition in test [1] is -4.4% (inactive); in test [2], -25.9% (inactive); in test [4], 11.9% (inactive); in test [9] it was 129% (active). The nuclei count in [2] worked out at 170%. In addition, the values for the z-score in [3] (setting [10]), in [3] (setting [11]) and in test [3] (setting [12]) were 1.42, -1.24 and 0.334, respectively. The fluorescence slope in test [5] was -0.334 (inactive); in test [7], 0.00807 (inactive). In addition, the NADPH fluorescence slope in test [6] is -6.5e-06 (inactive). For the same compound, in [8], the compound was classed as inactive.

`CCOC(=O)C1=C(C)OC(N)=C(C#N)C1c1cc2ccccc2nc1N1CCCCC1` (stereo unspecified): in [1], the cell count turned out to be 619. Further, the inhibition in test [1] was -8.2% (inactive); in test [2], -33.5% (inactive); in [4], -14.6% (inactive); in test [9], 37.2% (inactive). Besides, the nuclei count in test [2] was 181%. For the same compound, the z-score in test [3] (setting [10]) was -0.314; in test [3] (setting [11]), 0.189; in test [3] (setting [12]) it was 0.368. The results for the fluorescence slope in test [5] and in test [7] were -0.315 (inactive) and 0.00507 (inactive), respectively. Also, the NADPH fluorescence slope in [6] was -8.1e-06 (inactive). Also, the call in test [8] was inactive.

Take `COc1cccc(N2CCN(C(=O)c3ccc(=O)oc3)CC2C)c1` (stereo unspecified): the cell count in test [1] was found to be 548. The inhibition in test [1] is -13.7% (inactive); in test [2], -2.6% (inactive); in test [4], -2.91% (inactive); in [9] it was 13.7% (inactive). In addition, the nuclei count in test [2] was 114%. Besides, the figures for the z-score in [3] (setting [10]), in [3] (setting [11]) and in [3] (setting [12]) were 0.444, -0.0742 and 1.46, respectively. For the same compound, the fluorescence slope is -0.418 (inactive) in test [5] and 0.00472 (inactive) in test [7]. In addition, the NADPH fluorescence slope in test [6] is 6.4e-07 (inactive). The compound was called inactive in test [8].

On to `Cc1ccc(N2C(=O)c3sc4nnc(C)c(=O)n4c3C2=O)cc1`, for which the cell count in [1] was determined as 637. Moreover, the inhibition is 1.3% (inactive) in test [1], -129% (inactive) in test [2], -7.86% (inactive) in [4] and 2.4% (inactive) in [9]. Also, the nuclei count in [2] came out at 144%. Further, the z-score in test [3] (setting [10]) is 0.278; in [3] (setting [11]), 1.58; in test [3] (setting [12]), -1.15. Also, the results for the fluorescence slope in test [5] and in test [7] were -0.478 (inactive) and 0.00581 (inactive), respectively. In [6], the NADPH fluorescence slope was -4e-05 (inactive). Besides, the outcome in test [8] was inactive.

`Cc1nc(NCCO)c(C#N)c2c1COC(C)(C)C2`: in test [1], the cell count stood at 538. For the same compound, the inhibition in test [1] is -2.6% (inactive); in test [2] it was -147% (inactive); in test [4], 15.4% (inactive); in [9] it was 5.51% (inactive). Moreover, in [2], the nuclei count is 132%. Moreover, the z-score in test [3] (setting [10]) was -0.0329; in test [3] (setting [11]), 1.94; in [3] (setting [12]), -1.24. Moreover, the fluorescence slope in test [5] is -0.464 (inactive); in test [7], 0.0044 (inactive). The NADPH fluorescence slope in test [6] is -3.6e-05 (inactive). In addition, in [8], the result was inactive.

Turning to `O=c1[nH]cnc2c1cnn2Cc1ccccc1`, the cell count in test [1] was 509. Moreover, the inhibition in [1] was -2.1% (inactive); in test [2], -58.3% (inactive); in [4] it was -3.97% (inactive); in test [9], -9.15% (inactive). In test [2], this compound showed a nuclei count of 145%. Besides, the z-score is 0.233 in [3] (setting [10]), -0.586 in test [3] (setting [11]) and 0.288 in test [3] (setting [12]). Also, the fluorescence slope in test [5] is -0.354 (inactive); in [7], 0.00657 (inactive). Moreover, the NADPH fluorescence slope in test [6] is -5.1e-05 (inactive). Also, the result in test [8] was inactive.
